Consider 5 compounds from ChEMBL document CHEMBL2176903, “P2-substituted N-acylprolylpyrrolidine inhibitors of prolyl oligopeptidase: biochemical evaluation, binding mode determination, and assessment in a cellular model of synucleinopathy” (J Med Chem, 2012).

The target of one assay is Prolyl endopeptidase (Sus scrofa, UniProt P23687). Nature of the assay: Inhibition of pig PREP expressed in Escherichia coli using Z-Gly-Pro-p-nitroanilide substrate.
A further assay has as its target T1, Prolyl endopeptidase FAP (Mus musculus, UniProt P97321).
T1 sequence (P97321 whole entry): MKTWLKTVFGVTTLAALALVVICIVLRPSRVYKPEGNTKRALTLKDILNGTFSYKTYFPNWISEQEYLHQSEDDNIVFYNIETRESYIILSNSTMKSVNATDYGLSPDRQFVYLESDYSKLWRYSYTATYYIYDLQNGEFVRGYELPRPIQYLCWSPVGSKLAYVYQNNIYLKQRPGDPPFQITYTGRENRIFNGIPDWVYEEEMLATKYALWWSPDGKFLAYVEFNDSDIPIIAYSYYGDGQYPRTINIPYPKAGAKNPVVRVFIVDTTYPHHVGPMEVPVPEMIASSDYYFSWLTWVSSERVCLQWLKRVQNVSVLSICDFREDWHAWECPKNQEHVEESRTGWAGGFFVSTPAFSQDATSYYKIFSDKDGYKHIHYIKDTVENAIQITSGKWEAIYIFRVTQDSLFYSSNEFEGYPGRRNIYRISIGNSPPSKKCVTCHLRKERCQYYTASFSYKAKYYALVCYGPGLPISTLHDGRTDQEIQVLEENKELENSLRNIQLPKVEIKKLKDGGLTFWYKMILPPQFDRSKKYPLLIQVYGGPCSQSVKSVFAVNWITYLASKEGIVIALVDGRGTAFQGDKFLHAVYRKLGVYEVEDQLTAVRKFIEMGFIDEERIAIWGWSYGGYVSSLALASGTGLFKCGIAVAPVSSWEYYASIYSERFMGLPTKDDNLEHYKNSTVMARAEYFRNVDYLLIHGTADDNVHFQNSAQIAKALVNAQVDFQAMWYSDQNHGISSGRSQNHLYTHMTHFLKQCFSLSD
Kind of assay: Inhibition of mouse recombinant FAP expressed in HEK293 cells assessed as pNA release from Ala-Pro-p-nitroanilide pre-incubated with enzyme for 15 mins prior to substrate addition by […]. It is filed as cell-based.

Assay [1] has as its target T2, Prolyl endopeptidase (Homo sapiens) (UniProt P48147).
T2 sequence (whole entry): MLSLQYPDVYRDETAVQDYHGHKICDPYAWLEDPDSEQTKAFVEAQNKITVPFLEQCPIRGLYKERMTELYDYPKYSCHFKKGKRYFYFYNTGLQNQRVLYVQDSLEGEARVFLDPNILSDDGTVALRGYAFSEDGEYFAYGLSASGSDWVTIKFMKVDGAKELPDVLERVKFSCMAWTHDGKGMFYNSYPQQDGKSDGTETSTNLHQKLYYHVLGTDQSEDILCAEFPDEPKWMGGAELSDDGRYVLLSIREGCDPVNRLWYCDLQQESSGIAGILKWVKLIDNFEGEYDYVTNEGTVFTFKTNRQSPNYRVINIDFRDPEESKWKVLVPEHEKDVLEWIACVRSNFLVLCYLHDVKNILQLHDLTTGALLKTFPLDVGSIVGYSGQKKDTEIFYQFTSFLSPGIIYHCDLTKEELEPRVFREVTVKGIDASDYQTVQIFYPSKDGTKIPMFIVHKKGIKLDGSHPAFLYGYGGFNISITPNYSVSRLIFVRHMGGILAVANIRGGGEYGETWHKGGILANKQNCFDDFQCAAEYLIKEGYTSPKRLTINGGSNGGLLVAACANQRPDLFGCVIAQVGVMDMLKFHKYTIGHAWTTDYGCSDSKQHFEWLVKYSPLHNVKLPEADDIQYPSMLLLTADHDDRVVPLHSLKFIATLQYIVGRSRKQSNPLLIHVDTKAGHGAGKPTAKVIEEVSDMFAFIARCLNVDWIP
Kind of assay: Inhibition of PREP in human SH-SY5Y cellular model of synucleinopathy over-expressing alpha-synuclein assessed as reduction in late apoptotic level 0.1 to 9 uM incubated for 3 days under oxidative stress condition by high content multiparametric method. In short, it runs like this: (§1)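 SH-SY5Y neuroblastoma cells overexpressing α-SYN were incubated with inhibitor for 3 days under oxidative stress from H₂O₂ plus FeCl₂. Aggregates were detected by thioflavin S staining. Late apoptosis was scored as nuclear condensation and fragmentation. Quantification used automated high-content imaging. Values are % of cells relative to the 1% DMSO control. Significance was tested by ANOVA with Dunnett's post-test (5% level).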

Another assay addresses Dipeptidyl peptidase 4 (Homo sapiens, UniProt P27487). Nature of the assay: Inhibition of human seminal plasma DPP4 assessed as pNA release from Gly-Pro-p-nitroanilide substrate pre-incubated with enzyme for 15 min prior to substrate addition by […].
In assay [2] the target is T2, Prolyl endopeptidase (Homo sapiens). Kind of assay: Inhibition of PREP in human SH-SY5Y cellular model of synucleinopathy over-expressing alpha-synuclein assessed as reduction in alpha-synuclein aggregation 0.1 to 9 uM incubated for 3 days under oxidative stress condition by high content multiparametric method. In a few lines: as §1
In the next assay the target is Dipeptidyl peptidase 2 (Homo sapiens, UniProt Q9UHL4). Kind of assay: Inhibition of human seminal plasma DPP2 assessed as pNA release from Lys-Ala-p-nitroanilide substrate pre-incubated with enzyme for 15 min prior to substrate addition by […].
Assay [3] can be described thus: Inhibition of bovine testes DPP9 assessed as pNA release from Ala-Pro- p-nitroanilide substrate pre-incubated with enzyme for 15 min prior to substrate addition by […]. Also on record: species or system Bos taurus.

SMILES strings stand for the structures. Activity calls are given as the source filed them. No cut-off for these calls is given here.

Sequence of Dipeptidyl peptidase 4 (P27487 whole entry): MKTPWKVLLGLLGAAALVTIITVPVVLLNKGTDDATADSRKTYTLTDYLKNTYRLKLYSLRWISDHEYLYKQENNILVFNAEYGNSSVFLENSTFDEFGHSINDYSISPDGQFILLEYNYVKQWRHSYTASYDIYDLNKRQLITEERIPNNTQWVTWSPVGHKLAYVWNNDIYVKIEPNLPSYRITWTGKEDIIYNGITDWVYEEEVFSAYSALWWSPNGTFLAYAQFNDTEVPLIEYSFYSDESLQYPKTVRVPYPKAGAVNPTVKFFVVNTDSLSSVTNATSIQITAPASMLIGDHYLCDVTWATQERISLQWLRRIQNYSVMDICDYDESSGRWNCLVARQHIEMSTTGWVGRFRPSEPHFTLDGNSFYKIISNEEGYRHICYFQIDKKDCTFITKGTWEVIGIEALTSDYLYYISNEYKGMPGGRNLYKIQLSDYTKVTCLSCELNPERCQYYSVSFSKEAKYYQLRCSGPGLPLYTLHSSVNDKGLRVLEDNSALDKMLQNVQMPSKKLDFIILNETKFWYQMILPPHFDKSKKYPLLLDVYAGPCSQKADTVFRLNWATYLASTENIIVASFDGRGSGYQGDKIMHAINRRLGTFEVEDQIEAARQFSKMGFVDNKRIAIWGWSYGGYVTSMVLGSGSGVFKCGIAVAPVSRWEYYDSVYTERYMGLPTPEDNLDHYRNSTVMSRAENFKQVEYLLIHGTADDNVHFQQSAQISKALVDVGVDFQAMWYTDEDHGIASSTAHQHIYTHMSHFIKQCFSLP
Sequence of Prolyl endopeptidase (P23687 whole entry): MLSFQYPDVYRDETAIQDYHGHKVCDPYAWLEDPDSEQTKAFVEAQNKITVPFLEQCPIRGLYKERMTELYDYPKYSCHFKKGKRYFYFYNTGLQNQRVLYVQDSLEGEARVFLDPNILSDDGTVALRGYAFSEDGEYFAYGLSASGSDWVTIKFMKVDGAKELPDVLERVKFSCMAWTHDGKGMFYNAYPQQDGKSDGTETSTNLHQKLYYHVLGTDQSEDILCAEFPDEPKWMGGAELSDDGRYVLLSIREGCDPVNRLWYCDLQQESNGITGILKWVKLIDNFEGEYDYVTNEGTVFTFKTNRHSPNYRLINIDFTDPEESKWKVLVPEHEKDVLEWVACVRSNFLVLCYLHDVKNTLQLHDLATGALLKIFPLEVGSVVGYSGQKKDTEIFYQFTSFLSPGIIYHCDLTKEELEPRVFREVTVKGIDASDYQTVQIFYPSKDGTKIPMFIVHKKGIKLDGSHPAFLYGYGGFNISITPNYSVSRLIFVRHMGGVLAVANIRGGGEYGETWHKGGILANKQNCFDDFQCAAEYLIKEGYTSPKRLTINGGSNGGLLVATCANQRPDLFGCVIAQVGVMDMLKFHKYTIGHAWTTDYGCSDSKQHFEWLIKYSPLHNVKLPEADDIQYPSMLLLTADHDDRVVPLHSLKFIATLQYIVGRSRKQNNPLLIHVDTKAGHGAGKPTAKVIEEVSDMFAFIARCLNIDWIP

By IC50 is commonly meant the midpoint of a concentration-inhibition curve. Turning to `CC(C)(C)OC(=O)NCc1cn([C@H]2C[C@@H](C(=O)N3CCC[C@H]3C#N)N(C(=O)CCCc3ccccc3)C2)nn1`, the 50% inhibitory concentration (IC50) is 0.009 µM at Prolyl endopeptidase; over 100 µM at Prolyl endopeptidase FAP; over 100 µM at Dipeptidyl peptidase 4; over 100 µM at Dipeptidyl peptidase 2; over 100 µM in assay [3]. Also, the inhibition result in assay [1] and in assay [2] was “Active” in each case.

As for `N#C[C@@H]1CCCN1C(=O)[C@@H]1C[C@H](N=[N+]=[N-])CN1C(=O)CCCc1ccccc1`, the IC50 against Prolyl endopeptidase is 0.003 µM; at Prolyl endopeptidase FAP, over 100 µM; on Dipeptidyl peptidase 4 it was over 100 µM; on Dipeptidyl peptidase 2, over 100 µM; in assay [3], over 100 µM. For the same compound, the inhibition result in assay [1] and in assay [2] was “Active” each time.

With `O=C([C@@H]1C[C@H](n2cc(-c3ccccn3)nn2)CN1C(=O)CCCc1ccccc1)N1CCCC1`, the 50% inhibitory concentration (IC50) against Prolyl endopeptidase is 0.069 µM; on Prolyl endopeptidase FAP it was over 100 µM; on Dipeptidyl peptidase 4, over 100 µM; on Dipeptidyl peptidase 2 it was over 100 µM; in assay [3] it was over 100 µM.

As to `O=C([C@@H]1C[C@H](n2cc(CN3CCNCC3)nn2)CN1C(=O)CCCc1ccccc1)N1CCCC1`, the IC50 at Prolyl endopeptidase is 0.1 µM; on Prolyl endopeptidase FAP, over 100 µM; on Dipeptidyl peptidase 4, over 100 µM; at Dipeptidyl peptidase 2, over 100 µM; in assay [3], 1.3 µM.

As for `[N-]=[N+]=N[C@H]1C[C@@H](C(=O)N2CCCC2)N(C(=O)OCc2ccccc2)C1`, the half-inhibitory concentration (IC50) was 0.364 µM on Prolyl endopeptidase; over 100 µM on Prolyl endopeptidase FAP; over 100 µM at Dipeptidyl peptidase 4; over 100 µM at Dipeptidyl peptidase 2; over 100 µM in assay [3].
